Data on 20 molecules can be found in ChEMBL document CHEMBL1275315, “Synthesis, antioxidant activities and urease inhibition of some new 1,2,4-triazole and 1,3,4-thiadiazole derivatives” (Eur J Med Chem, 2010).

The target in one experiment is Urease (Canavalia ensiformis, UniProt P07374). Briefly: (§1) Inhibition of jack bean urease assessed as ammonia production after 15 mins by indophenol method. In a few lines: (§2)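 Jack bean urease preincubated with test sample at 30 °C for 15 min in buffer containing 100 mM urea, pH 6.8. Ammonia measured by the indophenol method, using phenol reagent (1% w/v phenol, 0.005% w/v sodium nitroprusside) and alkali reagent (0.5% w/v NaOH, 0.1% active chloride NaOCl). Absorbance at 630 nm read after 50 min. Run in triplicate; % inhibition calculated from OD test/OD control; thiourea as standard.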
Sequence of Urease (P07374 whole entry): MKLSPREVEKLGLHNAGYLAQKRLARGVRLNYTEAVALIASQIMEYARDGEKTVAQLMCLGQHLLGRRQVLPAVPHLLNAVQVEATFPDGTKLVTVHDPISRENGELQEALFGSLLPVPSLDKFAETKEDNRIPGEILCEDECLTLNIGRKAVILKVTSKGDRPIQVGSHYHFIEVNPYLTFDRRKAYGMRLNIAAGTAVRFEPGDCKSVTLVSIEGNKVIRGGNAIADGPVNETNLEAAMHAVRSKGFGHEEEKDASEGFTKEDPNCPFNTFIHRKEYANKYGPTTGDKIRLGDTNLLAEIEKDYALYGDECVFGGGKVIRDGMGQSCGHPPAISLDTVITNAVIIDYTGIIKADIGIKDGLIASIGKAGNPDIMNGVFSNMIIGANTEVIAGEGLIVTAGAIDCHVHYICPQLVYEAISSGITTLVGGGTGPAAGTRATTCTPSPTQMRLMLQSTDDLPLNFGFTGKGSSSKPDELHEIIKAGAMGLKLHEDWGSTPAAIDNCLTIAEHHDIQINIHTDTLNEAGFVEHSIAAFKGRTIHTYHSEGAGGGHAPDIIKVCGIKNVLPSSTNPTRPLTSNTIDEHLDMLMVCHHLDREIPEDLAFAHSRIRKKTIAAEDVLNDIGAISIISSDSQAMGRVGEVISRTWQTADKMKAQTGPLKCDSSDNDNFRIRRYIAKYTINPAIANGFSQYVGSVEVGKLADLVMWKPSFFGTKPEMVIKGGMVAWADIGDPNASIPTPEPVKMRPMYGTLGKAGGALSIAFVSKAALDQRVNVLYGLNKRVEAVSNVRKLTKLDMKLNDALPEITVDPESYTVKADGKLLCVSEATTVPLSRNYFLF

Experiment [1] has as its target Urease (Canavalia ensiformis) (UniProt P07374). The experiment is described as §1. On the set-up: inhibition: concentration or dose not given beside the values. In a few lines:
as §2

Experiment [2] in a line: Antioxidant activity assessed as Superoxide anion radical scavenging activity in cell-free system. The experiment is classed as functional. The method, boiled down: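 NADH–NBT–PMS system in 0.1 M phosphate buffer, pH 7.4, with sample added from a 1 mM DMSO stock; other reagents made up in buffer. Run at room temperature. Superoxide followed as blue formazan formation at 560 nm.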

The test system of experiment [3] is Radical scavenging activity. In words: Antioxidant activity assessed as DPPH free radical scavenging activity in cell-free system after 30 mins. The experiment is classed as functional. The method, boiled down:
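Compound dissolved in DMSO and DPPH in ethanol. Decrease in absorbance read at 515 nm after incubation. Percent radical scavenging calculated relative to a DMSO-treated control.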
Background: Loss of DPPH colour is used to gauge radical scavenging.

Sequence of Urease (Canavalia ensiformis) (P07374 whole entry, looked up): as the sequence (P07374 whole entry) above

What is called IC50 is the concentration at which inhibition is half-maximal. What is called inhibition is the change of the read-out against control, counted positive when it falls. For `Cc1cccc(-n2c(-c3ccccc3)n[nH]c2=S)c1C`, the IC50 at Urease was determined as 86 µM. Moreover, in experiment [1], the inhibition is 93.4%.
For `Cc1ccc(-n2c(-c3cccc(Cl)c3)n[nH]c2=S)c(C)c1`, on Urease, the IC50 is 460 µM. Further, in experiment [1], the inhibition was 53.1%.
The term IC10 denotes the point of the concentration-response curve where the effect stands at 10%. Consider `NC(N)=S`, for which the IC10 in experiment [1] turned out to be 21 µM.
For `Cc1cccc(Nc2nnc(-c3ccccc3)s2)c1C`, the IC50 on Urease stood at 426 µM. Also, the inhibition in experiment [1] is 56.8%.
Turning to `Cc1ccc(Nc2nnc(-c3cccc([N+](=O)[O-])c3)s2)c(C)c1`, the IC50 at Urease turned out to be 398 µM; in experiment [2] it was 131 µM. For the same molecule, the inhibition in experiment [1] stood at 73.4%.
Take `Cc1ccc(-c2nnc(Nc3c(C)cccc3C)s2)cc1`: the inhibition in experiment [1] was 27.1%.
With `Cc1cccc(C)c1-n1c(-c2ccc(Cl)cc2)n[nH]c1=S`, the inhibition in experiment [1] was determined as 7.5%.
With `Cc1cccc(C)c1-n1c(-c2ccccc2Cl)n[nH]c1=S`, the inhibition in experiment [1] is 48.3%.
`Cc1ccc(-n2c(-c3cccc([N+](=O)[O-])c3)n[nH]c2=S)c(C)c1`: the half-inhibitory concentration (IC50) on Urease amounted to 45.6 µM; in experiment [3] it was 242 µM. Further, the inhibition in experiment [1] stood at 97%.
Turning to `Cc1ccc(-n2c(-c3ccc(Cl)cc3)n[nH]c2=S)c(C)c1`, the figures for the IC50 (on Urease; in experiment [3]) were 171 µM and 292 µM, respectively. Besides, in experiment [1], the inhibition stood at 88.6%.
`CCCOC(=O)c1cc(O)c(O)c(O)c1` [PROPYL GALLATE]: the IC50 was found to be 106 µM in experiment [2] and 30.5 µM in experiment [3].
Regarding `Cc1cccc(-n2c(-c3ccc(Cl)cc3)n[nH]c2=S)c1C`, in experiment [1], the inhibition came out at 48.3%.
Take `Cc1cccc(C)c1-n1c(-c2cccc(Cl)c2)n[nH]c1=S`: the IC50 at Urease was determined as 357 µM. The inhibition in experiment [1] worked out at 64.8%.
For the molecule `Cc1ccccc1-c1n[nH]c(=S)n1-c1cccc(C)c1C`, in experiment [1], the inhibition is 43.4%.
Take `Cc1ccc(Nc2nnc(-c3ccc([N+](=O)[O-])cc3)s2)c(C)c1`: the inhibition in experiment [1] was found to be 7.2%. In addition, in experiment [2], the IC50 was found to be 94.8 µM.
For the molecule `Cc1cccc(C)c1Nc1nnc(-c2ccc(Cl)cc2)s1`, the IC50 was 215 µM at Urease, 255 µM in experiment [2] and 320 µM in experiment [3]. Besides, the inhibition in experiment [1] was found to be 91.1%.
On to `Cc1cccc(Nc2nnc(-c3ccc(Cl)cc3)s2)c1C`, for which the IC50 on Urease is 484 µM; in experiment [2] it was 139 µM. In addition, the inhibition in experiment [1] turned out to be 52.8%.
Turning to `Cc1ccc(Nc2nnc(-c3cccc(Cl)c3)s2)c(C)c1`, the inhibition in experiment [1] is 12.4%. Moreover, in experiment [2], the IC50 was 124 µM.
Turning to `Cc1ccc(-c2n[nH]c(=S)n2-c2c(C)cccc2C)cc1`, the inhibition in experiment [1] was 6.8%.
Take `Cc1cccc(C)c1Nc1nnc(-c2ccccc2Cl)s1`: the IC50 on Urease worked out at 313 µM. Also, the inhibition in experiment [1] amounted to 82.8%.
